In PubChem BioAssay:
Values without a mark were called inactive. Inconclusive results are not listed. The source made the active and inactive calls.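 How the source made its calls, unless noted: active means viability increase at or above a cutoff of the median across tested compounds plus 3 SD (cut at about 8.5% in these data, passing the limit was not always enough); inconclusive means some gains above the cutoff, reason not given; inactive means the rest.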

Legend:
[1] = S. cerevisiae growth inhibition in permissive medium (OD615), pilot counter-assay for S. cerevisiae lifespan shortening project, permissive growth control (AID 705;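 active means growth inhibition above 25% in both replicates, a cutoff set 3 SD above the mean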); details: OD615, 24 h, at 10 µM, active compounds read high
Summary of the method: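 Test system: Saccharomyces cerevisiae strain carrying genetically modified DeaD replicative-lifespan system; buffer or medium: SC raffinose/galactose permissive medium; dosing: one dose 10 µM, DMSO 0.25% final; times: 24 h exposure, 30 °C; measured by: OD at 615 nm; read-out basis: growth inhibition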

[2] = S. cerevisiae growth inhibition in restrictive medium, OD615, pilot screen, restrictive growth control, yeast lifespan reduction project (AID 706;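 active means growth inhibition above a set limit, 3 SD over mean compound inhibition, in both replicates, cut at about 43% in these data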;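 further: modified DeaD lifespan yeast strain shifted to restrictive glucose medium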); details: OD615, 48 h, at 10 µM, active compounds read high
Summary of the method: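 material = engineered S. cerevisiae DeaD strain | buffer or medium = glucose-based CSMM-D restrictive medium | dosing = one concentration, 10 µM final, 0.25% DMSO | schedule = 4 h pre-growth plus 48 h compound exposure, 30 °C | detection = OD615 absorbance reading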

[3] = doxorubicin toxicity protection in MRP-1 cells – H69AR cells, CellTiter-Glo, duplicate, MRP-1 activator project, pilot screen (AID 807); details: H69AR viability with doxorubicin, CellTiter-Glo luminescence; at 10 µM; active compounds read high;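 further: compound pretreatment 18-22 h then 72 h combined with doxorubicin; 0% = doxorubicin alone and 100% = vehicle without doxorubicin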
[4] = viability of PTEN-null HCT116 cells – cell-based, HCT116 clonal line, CellTiter-Glo, pilot screen (AID 824;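 active means viability at or below 27.92% in each of two runs, the all-compound median minus 4 SD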;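 further: 0% = 20 µM Hyamine control and 100% = vehicle cell control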); details: HCT116 PTEN-deleted viability, 60 h, at 10 µM, active compounds read low
[5] = RAM pathway blockade in budding yeast – dse1pr::URA3 reporter, 5-FOA selection, pilot screen (AID 869;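 active means inhibition over a set limit, the all-compound mean plus 3 SD, in both replicate runs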;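 further: 0% = DMSO wells with no growth and 100% = 10 µM 1-NA-PP1 with full growth; RAM network block rescues cells from 5-FOA so hits raise OD615 growth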); details: S. cerevisiae dse1pr::URA3 5-FOA growth, OD615, 2 d; at 10 µM; active compounds read high; strain carries analog-sensitive mutant Cbk1 kinase
[6] = RAM signaling pathway blockade in yeast – S. cerevisiae, Pdr1DBD-CYC8 efflux-inhibited sensitized strain, primary screen (AID 1298;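 active means RAM network inhibition above 8.4% in each of two replicates, 3 SD over the compound average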;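 further: 0% = DMSO untreated cells without growth and 100% = 10 µM 1-NA-PP1 full growth; higher means more yeast growth rescued from 5-FOA killing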); details: S. cerevisiae cbk1-as DSE1-URA3 strain, 5-FOA growth OD615, 2 d; at 50 µM; active compounds read high
[7] = viability of HCT116 without oncogenic beta-catenin – human colon tumor cells, pilot screen (AID 823;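 active means cell viability at or below a set limit in both duplicate runs, the limit being the all-compound median minus 4 SD, cut at about 23% in these data, passing the limit was not always enough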;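 further: 0% = wells killed by 20 µM Hyamine and 100% = untreated DMSO cell wells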); details: HCT116 beta-catenin knockout viability, CellTiter-Glo, 60 h; at 10 µM; active compounds read low

| Compound | growth inhibition [1] [%] | growth inhibition [2] [%] | viability increase [3] [%] | viability [4] | inhibition [5] [%] | RAM network inhibition [6] [%] | viability [7] [%] |
| --- | --- | --- | --- | --- | --- | --- | --- |
| CCNC(=O)CN(C1CCCCC1)S(=O)(=O)c1ccc(F)cc1 | -8.23 | -2.66 | -2.01 | 91% | 3.43 | -0.15 | – |
| CCCn1c(CN2CCN(c3cccc(Cl)c3)CC2)nc2c1c(=O)n(C)c(=O)n2C | -4.45 | -8.51 | -4.06 | 54% | – | 1.38 | – |
| COc1ccc(N2CCN(CCNC(=O)CCNS(=O)(=O)c3cccs3)CC2)cc1 | -5.45 | -5.3 | -0.82 | 96.3% | 1.71 | 2.25 | – |
| CC1(C)Cc2nc(-c3ccccc3)n3cnnc3c2CO1 | -8.06 | -4.3 | -1.77 | – | 0.36 | 4.42 | 102 |
| COc1ccc(Cn2c(=O)n(Cc3ccco3)c(=N)c3c4c(sc32)COC(C)(C)C4)cc1 | -17.7 | -5.45 | -5.35 | – | 0.42 | 2.55 | 66.2 |
| COc1cccc(C(=O)Nc2ccc(-c3nc4ccccc4o3)c(O)c2)c1 | -13.4 | -12.1 | -4.28 | – | 3.71 | 3.99 | 30.4 |
| CN(C)/C=C1/Sc2ccccc2C1=O | -13.4 | 10 | -3.51 | – | 1.11 | -0.73 | 103 |
| COc1cc2c(cc1OC)C(c1cccs1)NCC2 (stereo unspecified) | -10.4 | -8.06 | -3.87 | 92.6% | 0.41 | 4.46 | – |
| Cc1cccc(-n2c(=O)[nH]c3c(C(N)=O)nc(-c4ccccc4Cl)nc32)c1 | -7.62 | -0.18 | -7.67 | 11.7% (active) | 3.09 | 3.41 | – |
| COc1ccccc1CC(=O)Nc1ccc(-c2nnc(-c3ccco3)o2)cc1 | -3.64 | 8.35 | -2.58 | 77.7% | – | 8.02 | – |
| Cc1cc(NC(=O)c2ccc3c(c2)C(=O)N(C2CCCCC2)C3=O)no1 | -4.59 | -6.9 | -6.76 | 41.5% | – | 3.39 | – |
| CCCn1cc(S(=O)(=O)CC(=O)N2CCc3ccccc32)c2ccccc21 | -14.9 | -8.48 | -5.64 | – | 4.21 | 5.15 | 96.9 |
| CC1Cc2ccccc2N1C(=O)CCS(=O)(=O)c1cccc2nonc12 (stereo unspecified) | 8.09 | 10.7 | -6.45 | – | 0.56 | 3.48 | 85.7 |
| O=C(Nc1cccnc1)c1ccc(CN2CCc3ccccc3C2)cc1 | -3.88 | -5.93 | -2.11 | 93.3% | 2.54 | 2.06 | – |
| O=S(=O)(NCCc1csc(-c2cccnc2)n1)c1ccc2c(c1)OCCO2 | -5.61 | 8.38 | -0.72 | 95.5% | 1.71 | -0.63 | – |
| CC(C)Sc1nc(N)c2c3c(sc2n1)CN(C)CC3 | -10.7 | 9.69 | -3.04 | – | 1.16 | 5.2 | 101 |
| Cc1onc(-c2ccccc2Cl)c1C(=O)N1CCN(c2cccc(Cl)c2)CC1 | -18.9 | -13.7 | -6.53 | 22% (active) | 2.73 | 10.4 | – |
| Cc1ccc2nc(NC3=NCN(Cc4ccco4)CN3)nc(C)c2c1 | -1.68 | -0.67 | -7.05 | – | -0.585 | -1.94 | 27.2 |
| CC1CCc2sc3nc(N4CCN(CCO)CC4)n4ncnc4c3c2C1 (stereo unspecified) | -9.92 | 7.57 | -7.82 | – | 0.655 | 5.04 | 73.3 |
| Cc1nn(CC(=O)Nc2cccnc2N2CCOCC2)c(=O)c2ccccc12 | -23.7 | 1.05 | -2.18 | – | 1.22 | 1.71 | 95 |
| O=C(NC1(C(F)(F)F)Oc2ccccc2O1)N1CCCC1 | -3.63 | -7.95 | -6.12 | 81.3% | 0.56 | 1.58 | – |

| Compound | growth inhibition [1] [%] | growth inhibition [2] [%] | viability increase [3] [%] | viability [4] | inhibition [5] [%] | RAM network inhibition [6] [%] | viability [7] [%] |
| --- | --- | --- | --- | --- | --- | --- | --- |
| CCC(=O)N1CCc2cc(Br)cc(S(=O)(=O)N3CCN(c4ccccn4)CC3)c21 | -6.54 | -9.5 | -2.05 | – | 0.44 | 9.66 | 101 |
| COc1cc(OC)cc(C(=O)Nc2cc(NC(=O)c3ccco3)ccc2OC)c1 | -15.4 | 3.21 | -5.63 | – | 1.21 | 2.66 | 88.8 |
| Clc1nc2sccn2c1/C=N/n1cnc2ccccc21 | 19.9 | 33.8 | -6.14 | – | 0.675 | 2.34 | 94.7 |
| CCOC(=O)N1CCN(C(=O)CS(=O)(=O)c2cn(Cc3ccccc3C)c3ccccc23)CC1 | -9.04 | -6 | -2.26 | 94% | 2.09 | 8.81 | – |
| Cn1cc(S(=O)(=O)CC(=O)Nc2ccc3c(c2)OCCO3)c2ccccc21 | -14.9 | -1.21 | -1.77 | – | 3.01 | 3.07 | 106 |
| O=C1C2C3C=CC(C3)C2C(=O)N1CCN1CCN(S(=O)(=O)c2ccc3ccccc3c2)CC1 (stereo unspecified) | -8.82 | 0.84 | -5.03 | 83.5% | 1.27 | 3.68 | – |
| COc1ccc(C(=O)NC(C)c2nc3ccccc3[nH]2)cc1OC (stereo unspecified) | -9.91 | -3.65 | -1.84 | 97.9% | 2.15 | 4.78 | – |
| Cc1cccc(N2CCN(C(=O)c3ccc(NC(=O)C4CCCO4)cc3)CC2C)c1 (stereo unspecified) | -10.9 | 6.01 | -2.33 | – | 1.11 | 4.83 | 105 |
| CCC(=O)N1CCc2cc(Br)cc(S(=O)(=O)CCC(=O)NCc3ccco3)c21 | -26.8 | 0.16 | -4.1 | – | 2.91 | 4.36 | 94.9 |
| O=C(Oc1ccc(Cl)cc1)N1CCCCC1 | -8.34 | 3.42 | 0.94 | 103% | -0.1 | 4.56 | – |
| Cc1nc(-n2nnc3ccccc32)c2c3c(sc2n1)CCCC3 | -14.5 | 0.92 | -2.54 | – | 1.11 | 3.02 | 82 |
| O=C(NCc1ccco1)C1CCN(C(=O)Cc2ccccc2)CC1 | -8.46 | 4.75 | -3.71 | 102% | 1.32 | 3.59 | – |
| C(=N\c1nccs1)/c1c[nH]c2ccccc12 | -17.6 | 7.43 | -4.92 | – | 2.52 | 3.02 | 92.4 |
| O=C(Nc1ccc(Br)cc1Cl)c1cnccn1 | 1.88 | -0.415 | -0.71 | – | 1.97 | 2.32 | 84.1 |
| CCOC(=O)c1ccc(NC(=O)c2cccc(S(=O)(=O)N3CCOCC3)c2)cc1 | -9.14 | -4.13 | -0.35 | 57.2% | 2.96 | 7.23 | – |
| Cc1ccc(N=Cc2c(O)n(C)c(=O)n(C)c2=O)nc1 | 5.8 | 16.6 | 0.03 | 99.2% | 1.89 | -0.87 | – |
| CC(=O)c1ccc(C(=O)Nc2nnc(-c3ccc(Cl)cc3)o2)cc1 | -1.45 | 17 | -3.75 | 22.3% (active) | – | 2.8 | – |
| CCc1ccc(-c2nc(CSCC(=O)N3CCN(c4ncccn4)CC3)c(C)o2)cc1 | -2.9 | -2.11 | -3.72 | 52.6% | – | 7.89 | – |
| O=c1[nH]c(SCc2ccccc2Cl)nc2c1CCC2 | -4.46 | -1.71 | -2.17 | 96.9% | 1.91 | 1.7 | – |
| CC(NC(=O)c1ccccc1O)c1ccccc1 (stereo unspecified) | 0.015 | -2.42 | 0.41 | 94.1% | 0.1 | 0 | – |
